Experimental data from ChEMBL document CHEMBL4052683, “The discovery of benzoxazine sulfonamide inhibitors of NaV1.7: Tools that bridge efficacy and target engagement” (Bioorg Med Chem Lett, 2017).

Key:
[1] = Clearance in pooled human liver microsomes at 1 uM in presence of NADPH by LC-MS/MS method; assay type: ADME, microsome; conditions: read-out: CLH
[2] = biological target: Sodium channel protein type 9 subunit alpha (Rattus norvegicus, UniProt O08562); assay: Inhibition of rat NaV1.7 by cell based whole cell voltage clamp method
In short: (§1)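 PatchXpress electrophysiology was run with a protocol giving about 20% channel inactivation. At least four concentrations at half-log spacing were applied one at a time, with washout, current recovery and holding voltage reset between each. Data were pooled from at least 10 cells, with 2–3 points per concentration, and fitted with a 4-parameter Hill curve to give one IC50.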

Rattus norvegicus = assay: Unbound clearance in rat at 0.5 mg/kg, iv by LC-MS/MS method; assay type: ADME, organism-based; conditions: in vivo
In short: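 Male rats given 0.5 mg/kg intravenously as a solution in DMSO. Unbound clearance was calculated as rat clearance divided by unbound fraction, with unbound fraction determined by equilibrium dialysis.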

[3] = Clearance in pooled rat liver microsomes at 1 uM in presence of NADPH by LC-MS/MS method; assay type: ADME, microsome; conditions: read-out: CLH
[4] = Inhibition of cynomolgus monkey NaV1.7 by whole cell voltage clamp method; conditions: Macaca fascicularis; in short: as §1
Homo sapiens = species on record: Homo sapiens; assay: Selectivity index, ratio of IC50 for human NaV1.5 expressed in […] cells to IC50 for human NaV1.7 expressed in HEK293 cells; assay type: cell-based
[5] = Clearance in rat at 0.5 mg/kg, iv by LC-MS/MS method; assay type: ADME, organism-based; conditions: in vivo
In short: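 Male rats got 0.5 mg/kg IV as a DMSO solution. Unbound clearance was taken as rat clearance divided by the unbound fraction from equilibrium dialysis.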

[6] = biological target: Sodium channel protein type 5 subunit alpha (Homo sapiens, UniProt Q14524); assay: Inhibition of human NaV1.5 expressed in […] cells at holding potential of -125 mV with test potentials to -10 mV by whole cell voltage clamp method; assay type: cell-based
[7] = biological target: Sodium channel protein type 9 subunit alpha (Mus musculus, UniProt Q62205); assay: Inhibition of mouse NaV1.7 by whole cell voltage clamp method; in short: as §1
Chain of Sodium channel protein type 9 subunit alpha (Mus musculus, UniProt Q62205) (Q62205 whole entry): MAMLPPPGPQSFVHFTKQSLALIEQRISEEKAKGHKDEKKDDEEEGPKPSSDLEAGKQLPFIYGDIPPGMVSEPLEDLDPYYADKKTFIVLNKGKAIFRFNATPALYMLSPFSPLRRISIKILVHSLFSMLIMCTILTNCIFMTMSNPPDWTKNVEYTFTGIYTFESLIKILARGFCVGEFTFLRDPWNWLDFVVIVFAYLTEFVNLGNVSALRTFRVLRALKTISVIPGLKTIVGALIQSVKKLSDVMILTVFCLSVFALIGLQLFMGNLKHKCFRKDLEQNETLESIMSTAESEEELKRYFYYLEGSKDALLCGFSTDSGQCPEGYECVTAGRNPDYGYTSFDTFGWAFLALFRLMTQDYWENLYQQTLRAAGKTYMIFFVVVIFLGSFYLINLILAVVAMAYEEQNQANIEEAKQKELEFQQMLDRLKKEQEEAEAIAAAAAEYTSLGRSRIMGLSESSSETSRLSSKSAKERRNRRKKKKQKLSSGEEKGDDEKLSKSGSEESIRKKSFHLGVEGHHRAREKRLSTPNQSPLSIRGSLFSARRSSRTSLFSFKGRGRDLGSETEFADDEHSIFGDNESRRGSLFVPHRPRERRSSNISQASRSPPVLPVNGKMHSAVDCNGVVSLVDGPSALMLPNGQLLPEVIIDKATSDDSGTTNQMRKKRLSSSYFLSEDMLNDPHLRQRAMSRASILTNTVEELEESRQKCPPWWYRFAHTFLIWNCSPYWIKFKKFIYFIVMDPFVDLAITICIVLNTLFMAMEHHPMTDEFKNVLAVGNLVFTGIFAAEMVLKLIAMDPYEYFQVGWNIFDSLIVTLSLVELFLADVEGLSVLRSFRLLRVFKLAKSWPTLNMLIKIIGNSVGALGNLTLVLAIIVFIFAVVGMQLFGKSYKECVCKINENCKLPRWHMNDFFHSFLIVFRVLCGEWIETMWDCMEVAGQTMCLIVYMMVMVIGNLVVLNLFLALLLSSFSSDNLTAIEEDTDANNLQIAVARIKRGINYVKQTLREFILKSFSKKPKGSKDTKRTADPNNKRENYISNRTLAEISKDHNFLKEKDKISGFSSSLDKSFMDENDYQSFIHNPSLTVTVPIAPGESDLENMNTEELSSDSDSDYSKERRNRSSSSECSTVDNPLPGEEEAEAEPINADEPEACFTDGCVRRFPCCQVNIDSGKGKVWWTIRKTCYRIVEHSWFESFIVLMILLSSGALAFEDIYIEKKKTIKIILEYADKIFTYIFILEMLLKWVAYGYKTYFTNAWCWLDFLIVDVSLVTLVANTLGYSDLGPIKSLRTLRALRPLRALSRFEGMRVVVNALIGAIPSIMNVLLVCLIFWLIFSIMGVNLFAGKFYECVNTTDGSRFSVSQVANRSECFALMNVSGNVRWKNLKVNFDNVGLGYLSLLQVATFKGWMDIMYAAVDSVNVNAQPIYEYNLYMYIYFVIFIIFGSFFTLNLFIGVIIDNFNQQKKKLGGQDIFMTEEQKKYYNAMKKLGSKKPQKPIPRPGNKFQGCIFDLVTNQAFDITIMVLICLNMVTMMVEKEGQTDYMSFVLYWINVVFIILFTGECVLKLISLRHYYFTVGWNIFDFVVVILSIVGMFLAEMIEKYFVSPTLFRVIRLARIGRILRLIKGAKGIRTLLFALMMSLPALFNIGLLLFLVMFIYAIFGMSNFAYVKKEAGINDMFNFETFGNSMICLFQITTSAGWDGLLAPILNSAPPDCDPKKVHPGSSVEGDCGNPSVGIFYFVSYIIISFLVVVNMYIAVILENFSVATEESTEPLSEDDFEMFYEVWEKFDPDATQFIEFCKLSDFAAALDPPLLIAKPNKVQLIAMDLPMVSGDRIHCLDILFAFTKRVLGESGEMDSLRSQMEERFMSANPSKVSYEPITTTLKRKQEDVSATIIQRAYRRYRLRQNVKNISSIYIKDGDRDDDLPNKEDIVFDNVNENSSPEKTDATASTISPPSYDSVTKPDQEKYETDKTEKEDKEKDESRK

[8] = biological target: T1, Sodium channel protein type 9 subunit alpha (Homo sapiens, UniProt Q15858); assay: Inhibition of human NaV1.7 expressed in HEK293 cells at holding potential of -125 mV with test potentials to -10 mV by whole cell voltage clamp method; assay type: cell-based
T1 sequence (Q15858 whole entry): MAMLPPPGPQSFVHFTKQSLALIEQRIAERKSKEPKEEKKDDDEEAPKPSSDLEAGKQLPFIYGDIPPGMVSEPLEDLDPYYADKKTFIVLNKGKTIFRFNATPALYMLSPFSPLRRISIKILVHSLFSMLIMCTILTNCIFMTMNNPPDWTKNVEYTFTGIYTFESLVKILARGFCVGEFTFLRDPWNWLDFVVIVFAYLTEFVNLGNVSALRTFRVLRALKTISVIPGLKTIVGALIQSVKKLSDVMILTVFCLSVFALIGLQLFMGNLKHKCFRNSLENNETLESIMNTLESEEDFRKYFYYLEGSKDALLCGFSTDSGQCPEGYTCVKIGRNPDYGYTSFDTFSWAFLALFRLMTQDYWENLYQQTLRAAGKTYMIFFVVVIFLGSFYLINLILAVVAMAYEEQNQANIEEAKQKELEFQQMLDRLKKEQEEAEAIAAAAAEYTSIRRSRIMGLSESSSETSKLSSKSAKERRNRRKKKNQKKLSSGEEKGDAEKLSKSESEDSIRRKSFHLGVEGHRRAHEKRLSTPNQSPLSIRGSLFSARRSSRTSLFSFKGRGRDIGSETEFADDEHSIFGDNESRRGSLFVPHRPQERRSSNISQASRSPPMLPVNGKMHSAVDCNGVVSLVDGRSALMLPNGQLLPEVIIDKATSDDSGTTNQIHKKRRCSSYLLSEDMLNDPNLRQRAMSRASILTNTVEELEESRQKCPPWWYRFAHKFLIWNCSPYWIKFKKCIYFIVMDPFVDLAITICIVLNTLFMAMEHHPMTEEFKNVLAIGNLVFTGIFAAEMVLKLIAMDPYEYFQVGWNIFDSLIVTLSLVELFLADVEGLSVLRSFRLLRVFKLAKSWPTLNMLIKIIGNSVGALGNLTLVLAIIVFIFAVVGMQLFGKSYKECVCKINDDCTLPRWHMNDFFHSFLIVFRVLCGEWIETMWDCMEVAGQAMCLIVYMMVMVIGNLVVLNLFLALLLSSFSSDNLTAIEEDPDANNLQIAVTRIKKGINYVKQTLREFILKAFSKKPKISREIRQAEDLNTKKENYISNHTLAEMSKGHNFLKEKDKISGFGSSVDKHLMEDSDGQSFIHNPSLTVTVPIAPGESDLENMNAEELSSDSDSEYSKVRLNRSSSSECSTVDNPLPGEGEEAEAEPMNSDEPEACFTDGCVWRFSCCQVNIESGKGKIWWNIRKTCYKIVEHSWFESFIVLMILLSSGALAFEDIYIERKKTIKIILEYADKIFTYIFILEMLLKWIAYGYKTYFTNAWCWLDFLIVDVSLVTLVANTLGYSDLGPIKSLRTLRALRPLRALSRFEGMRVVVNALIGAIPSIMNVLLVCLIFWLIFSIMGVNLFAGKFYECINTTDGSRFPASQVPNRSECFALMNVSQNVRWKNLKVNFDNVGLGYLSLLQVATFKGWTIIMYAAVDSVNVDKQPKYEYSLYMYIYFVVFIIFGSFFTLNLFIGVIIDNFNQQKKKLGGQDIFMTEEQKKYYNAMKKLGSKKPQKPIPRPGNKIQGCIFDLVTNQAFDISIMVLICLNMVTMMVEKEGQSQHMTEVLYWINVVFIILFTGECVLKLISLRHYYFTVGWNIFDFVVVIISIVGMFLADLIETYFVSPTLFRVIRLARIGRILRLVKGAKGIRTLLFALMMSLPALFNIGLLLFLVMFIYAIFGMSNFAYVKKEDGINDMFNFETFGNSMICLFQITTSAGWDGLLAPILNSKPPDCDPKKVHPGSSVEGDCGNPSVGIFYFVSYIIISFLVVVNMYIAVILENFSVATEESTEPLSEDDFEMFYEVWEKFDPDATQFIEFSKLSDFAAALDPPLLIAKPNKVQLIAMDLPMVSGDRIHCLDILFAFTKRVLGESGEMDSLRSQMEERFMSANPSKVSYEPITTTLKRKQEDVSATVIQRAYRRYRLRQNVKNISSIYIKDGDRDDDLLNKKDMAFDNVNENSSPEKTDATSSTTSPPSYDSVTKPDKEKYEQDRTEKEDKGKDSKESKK

[9] = Apparent permeability in MDCK vector control cells at 5 uM; conditions: dog
[10] = biological target: T1, Sodium channel protein type 9 subunit alpha; assay: Displacement of (P)-1-(30-chloro-2-fluoro-5,50-dimethoxy-[1,10biphenyl]-4-yl)-N-(isoxazol-3-yl)-2-oxo-1,2-dihydroquinoline-6-sulfonamide[50-methoxy-C3H3] from human NaV1.7 expressed in HEK293 cell membranes incubated for 1 hr by beta counting method
In short: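 Human NaV1.7 radioligand displacement using the tritiated 5'-methoxy-labelled dihydroquinoline sulfonamide ligand, which binds the VSDIV pocket.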

[11] = Dissociation constant, pKa of the compound; assay type: physicochemical

SMILES | microsomal CLint at 1 µM [1] | IC50 [2] | CL free (Rattus norvegicus) | microsomal CLint at 1 µM [3] | IC50 [4] | clearance [5] | IC50 [7] | IC50 [8] | Papp at 5 µM [9] | IC50 [10] | pKa [11] | Ratio IC50 (Homo sapiens) | IC50 [6]
COc1cc(C(F)(F)F)ccc1N1CCOc2cc(S(=O)(=O)Nc3nccs3)ccc21 | 30 µL/min/mg | 0.39 µM | 40 L/h/kg | 53 µL/min/mg |  |  |  |  |  |  |  |  | 
O=S(=O)(Nc1ccncn1)c1ccc2c(-c3ccc(C(F)(F)F)cc3C3=CCNCC3)cccc2c1 |  | > 30 µM | 40 L/h/kg |  | 0.1 µM | 1.7 L/h/kg | 4.3 µM | 0.09 µM | 13 nm/s |  |  | > 330 | > 30 µM
N#Cc1cc(C(F)(F)F)ccc1N1CCOc2cc(S(=O)(=O)Nc3ncns3)ccc21 | < 14 µL/min/mg |  | 71 L/h/kg | 34 µL/min/mg |  | 0.64 L/h/kg |  | 0.09 µM | 16 nm/s | 0.021 µM | 3.8 |  | 
N#Cc1cc(C(F)(F)F)ccc1N1CCOc2cc(S(=O)(=O)Nc3ccno3)ccc21 | 32 µL/min/mg |  |  | < 14 µL/min/mg |  |  |  |  | < 10 nm/s |  |  |  | 
Cn1nccc1-c1ccccc1Oc1ccc(S(=O)(=O)Nc2nccs2)cc1C#N |  | 4.2 µM |  |  | 0.02 µM |  | 0.13 µM |  |  |  |  |  | 
COc1cc(F)ccc1N1CCOc2cc(S(=O)(=O)Nc3nccs3)ccc21 | 110 µL/min/mg | 0.88 µM |  | > 399 µL/min/mg |  |  |  | 0.28 µM | 360 nm/s |  |  | > 100 | > 30 µM
N#Cc1cc(C(F)(F)F)ccc1N1CCOc2cc(S(=O)(=O)Nc3nccs3)c(Cl)cc21 | 22 µL/min/mg | 0.05 µM |  | 21 µL/min/mg | 0.3 µM |  | 0.1 µM | 0.39 µM | 270 nm/s | 0.02 µM |  |  | 0.61 µM
N#Cc1cc(C(F)(F)F)ccc1N1CCOc2cc(S(=O)(=O)Nc3nccs3)cc(F)c21 | < 14 µL/min/mg | 0.56 µM |  | < 14 µL/min/mg |  |  |  |  | 260 nm/s |  |  |  | 0.65 µM
N#Cc1cc(C(F)(F)F)ccc1N1CCOc2cc(S(=O)(=O)Nc3cscn3)ccc21 | 55 µL/min/mg |  |  | < 14 µL/min/mg |  |  |  |  | 390 nm/s |  |  |  | 
N#Cc1cc(C(F)(F)F)ccc1N1CCOc2cc(S(=O)(=O)Nc3ncco3)ccc21 | 15 µL/min/mg |  |  | < 14 µL/min/mg |  |  |  |  | 64 nm/s |  |  |  | 

Continued, in another order:

microsomal CLint at 1 µM [1] | IC50 [2] | CL free (Rattus norvegicus) | microsomal CLint at 1 µM [3] | IC50 [4] | clearance [5] | IC50 [7] | IC50 [8] | Papp at 5 µM [9] | IC50 [10] | pKa [11] | SMILES | Ratio IC50 (Homo sapiens) | IC50 [6]
< 14 µL/min/mg | 1.7 µM |  | < 14 µL/min/mg |  |  |  |  | 380 nm/s |  |  | N#Cc1cc(C(F)(F)F)ccc1N1CCOc2c1ccc(S(=O)(=O)Nc1nccs1)c2F |  | 2.1 µM
68 µL/min/mg | 1.6 µM |  | 297 µL/min/mg |  |  |  |  | 280 nm/s |  |  | COc1ccccc1N1CCOc2cc(S(=O)(=O)Nc3nccs3)ccc21 | > 79 | > 30 µM
< 14 µL/min/mg | 1.1 µM | 31 L/h/kg | < 14 µL/min/mg |  | 0.33 L/h/kg |  |  | 220 nm/s |  | 7 | N#Cc1cc(C(F)(F)F)ccc1N1CCOc2cc(S(=O)(=O)Nc3nccs3)ccc21 | 8 | 1.5 µM
< 14 µL/min/mg | 3 µM | 7 L/h/kg | < 14 µL/min/mg |  | 0.17 L/h/kg |  |  | 97 nm/s |  | 5.8 | N#Cc1cc(C(F)(F)F)ccc1N1CCOc2cc(S(=O)(=O)Nc3ccncn3)ccc21 | 10 | 4.6 µM
 | > 30 µM | 14 L/h/kg |  |  | 2.6 L/h/kg |  |  | 10 nm/s |  |  | O=S(=O)(Nc1ccncn1)c1ccc2c(c1)OCCN2c1ccc(C(F)(F)F)cc1C1=CCNCC1 | 11 | 1.5 µM
36 µL/min/mg | 0.85 µM | 53 L/h/kg | 22 µL/min/mg |  | 0.84 L/h/kg |  | 0.25 µM | 200 nm/s |  |  | COc1cc(C#N)ccc1N1CCOc2cc(S(=O)(=O)Nc3nccs3)ccc21 | 56 | 14 µM
